Assay outcomes (PubChem BioAssay)
NPY-Y2 antag: antagonists of human neuropeptide Y receptor Y2 | P49146 | NPY-Y2 expressing cells, antagonist mode | inhibition, % at 2.7 µM | actives 0.99% (n = 140,000) | AID 793;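 also: 0% = vehicle with agonist challenge and 100% = reference antagonist with challenge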
EP2 mod: modulates human prostaglandin E2 receptor EP2 signaling; P43116; EP2-expressing cells, cAMP HTRF FRET, PGE2 co-stimulation; induction, % at 25 µM; actives 0.83% (n = 260,000);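 active = compounds whose cAMP rise, as percent of the full-agonist control response, exceeds 60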;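 also: rat C6 glioma line stably carrying human EP2 under a CMV promoter; the protocol text gives 20 µM as final concentration; 100% = response of wells given 1 µM PGE2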
NPY-Y1 antag: NPY-Y1 (human) receptor antagonism. P25929. HEK293-CNG Y1 cells, membrane potential fluorescence; NPY at EC95, then isoproterenol. inhibition, % at 3.6 µM. actives 1% (n = 200,000);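 active = inhibition above the campaign mean inhibition of all tested compounds plus 3 SD, cut at about 20% in these data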;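 also: 0% = DMSO wells given NPY plus isoproterenol and 100% = isoproterenol alone without NPY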
Target sequence (P25929 whole entry, looked up): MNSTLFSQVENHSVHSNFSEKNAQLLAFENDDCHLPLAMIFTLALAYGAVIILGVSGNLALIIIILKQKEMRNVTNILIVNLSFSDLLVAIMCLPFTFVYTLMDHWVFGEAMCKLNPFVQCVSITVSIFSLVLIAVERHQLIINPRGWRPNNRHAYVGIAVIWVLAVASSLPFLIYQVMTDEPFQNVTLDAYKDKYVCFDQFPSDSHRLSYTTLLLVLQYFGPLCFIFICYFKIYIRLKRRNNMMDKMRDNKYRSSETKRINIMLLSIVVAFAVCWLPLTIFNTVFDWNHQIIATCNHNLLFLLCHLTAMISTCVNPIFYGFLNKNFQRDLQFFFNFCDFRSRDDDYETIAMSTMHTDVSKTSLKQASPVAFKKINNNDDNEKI
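Material: HEK293 Y1/CNG channel cell line; also added: NPY (25 nM), isoproterenol (1 µM), Ro 20-1724 (25 µM); doses: one concentration, 3.6 µM, in 0.4% DMSO; schedule: compound incubation 1 h at room temperature, readout 45 min post-stimulation; technique: membrane potential fluorescence; measure: fluorescence ratio normalized to % inhibition between controls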
NPY2 pot ag: potentiates or activates human NPY-Y2 receptor; actives 0.45% (n = 220,000); activation, % at 3.6 µM; cells expressing NPY-Y2, potentiator/agonist read-out; P49146; AID 1359; in the data active = activation above about 27%;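 also: cells stimulated with NPY near EC25 plus isoproterenol at EC100; 0% = vehicle plus submaximal agonist and 100% = vehicle plus saturating agonist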
NPY1 pot ag: human NPY-Y1 potentiation or agonism, primary screen | activation, % at 3.6 µM | NPY-Y1 expressing cells, potentiator/agonist activation | actives 0.37% (n = 220,000); in the data active = activation above about 33%, passing the limit was not always enough;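 also: cells stimulated with NPY at EC10 then isoproterenol at EC100; 0% = low agonist plus stimulus and 100% = saturating agonist plus stimulus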
PGE2 EP2 inh: EP2 receptor (human) inhibition. P43116. C6 glioma cells expressing human EP2, cAMP TR-FRET; cells stimulated with saturating PGE2. inhibition, % at 25 µM. actives 0.52% (n = 260,000);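 active = percent inhibition above 40 after rounding to a whole number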;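 also: rat C6 glioma host cells with rolipram phosphodiesterase inhibitor present; the protocol text gives 20 µM as final concentration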
NPY-Y1 ant conf: human NPY-Y1 antagonism, confirmation; shares compounds with NPY-Y1 antag; HEK293-CNG NPY-Y1, membrane potential fluorescence, cAMP; NPY challenge against isoproterenol-raised cAMP; inhibition, % at 3.6 µM; actives 21% (n = 1,200); in the data active = inhibition above about 20%;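 also: 0% = vehicle with agonist plus stimulus and 100% = stimulus alone without agonist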
NPY2 antag ctr: antagonizes human NPY-Y2, counter-screen to NPY-Y1 antagonists | shares compounds with NPY-Y1 antag | HEK293 NPY-Y2 CNG membrane potential fluorescence, antagonism; cells given NPY, then isoproterenol | inhibition, % at 3.6 µM | actives 28% (n = 1,200) | AID 1255;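 also: 0% = DMSO with agonist challenge and 100% = reference antagonist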
Active calls of the source: *; · = no result shown. In the library only some 2.8% were active in any assay of this set; here they are far more common. Rule as the data show it, unless noted: active = inhibition above about 17%; inactive = the rest.

SMILES	NPY-Y2 antag	EP2 mod	NPY-Y1 antag	NPY2 pot ag	NPY1 pot ag	PGE2 EP2 inh	NPY-Y1 ant conf	NPY2 antag ctr
Cc1cccc(NC(=O)CSc2nc(C)cc(C)c2C#N)c1	·	-10	·	·	·	10	·	·
CNC(=O)COC(=O)c1ccccc1NC(=O)c1ccco1	·	-10	·	10	14	4	·	·
Cc1cc(NC(=O)CSc2nc3ccccc3c(=O)n2C2CCCC2)no1	12	2	33*	-8	-24	12	2	13
COc1cc(-c2noc(-c3ccccc3C(=O)NCc3ccco3)n2)cc(OC)c1OC	3	-15	25*	-7	-25	13	6	5
CCCCOC(=O)c1cc(=O)[nH]c2ccc(C)cc12	·	-19	22*	3	-5	10	10	8
COc1cccc(NC(=O)COC(=O)c2c3c(nc4ccccc24)CCC(C)C3)c1 (centres undefined)	16	-20	31*	12	-3	2	3	4
O=C1CSC(c2ccc3c(c2)OCO3)N1c1ccc(Oc2ccccc2)cc1 (centres undefined)	9	-3	7	-10	-18	1	·	·
COc1ccc(N2C(=O)c3ccccc3S2(=O)=O)cc1	·	-11	·	7	10	9	·	·
Nc1ncnc2c1cnn2-c1ccccc1	3	·	-4	1	12	-4	·	·
Cc1ccc2c(c1)cc(CN(Cc1ccccc1)C(=O)c1cnccn1)c1nnnn12	·	6	·	·	·	19	·	·
Cc1cccc2c1N(CCOc1ccc(C(C)(C)C)cc1)C(=O)C2=O	2	20	-1	-3	-2	10	·	·
CC(C)Oc1ccc(/C=N/NC(=O)c2ccc(N(Cc3ccccc3)S(C)(=O)=O)cc2)cc1	0	-23	-2	3	8	9	·	·
COc1ccc(C2=NOC(C(=O)NCc3ccc(F)cc3)C2)cc1OC (centres undefined)	9	-21	33*	-12	-12	·	7	16
O=C(NC1CCCC1)C(c1ccco1)N(Cc1ccccc1)C(=O)c1csnn1 (centres undefined)	14	-5	30*	-1	0	2	4	5
COc1ccccc1-c1ocnc1C(=O)Nc1ccccc1CN(C)C1CCCCC1	·	34	·	·	·	6	·	·
COc1cc(/C=C2\SC(=S)N(NS(=O)(=O)c3ccccc3)C2=O)cc(OC)c1OC	·	15	·	-22	-10	11	·	·
Cc1nn(-c2ccccc2)c(Oc2ccc(F)cc2)c1/C=N/n1cnnc1	4	15	20*	4	0	11	5	1
Clc1ccc(C[n+]2cc(-c3ccccc3)n3c2CCCCC3)c(Cl)c1	·	-26	50*	-14	-29	6	33*	22*
COc1cc(C(=O)Nc2ccc3c(c2)C(=O)c2ccccc2C3=O)cc(OC)c1OC	4	2	3	-2	-23	3	·	·
Cc1nnc(SC2CC(=O)N(c3ccccc3)C2=O)s1 (centres undefined)	0	26	-1	-15	10	6	·	·
Cc1nc(NCCc2ccccc2F)c(C#N)c(C)c1[N+](=O)[O-]	6	31	29*	-6	-15	3	8	3
Cc1cc(C(=O)N2CCc3c([nH]c4ccccc34)C2c2cccc(Cl)c2)nn1C (centres undefined)	·	15	36*	-19	-18	9	20	61*
Cc1ccc(-n2cc(CNCC3CC(=O)N(C4CC4)C3)c(-c3cccc(C)c3)n2)cc1 (centres undefined)	·	-5	22*	-29	-40	0	10	17
CCN1CCN(c2oc(COc3ccc(-c4ccccc4)cc3)nc2C#N)CC1	10	-29	9	-33	-23	8	·	·
CCOC(=O)CSc1nnc(NCC(=O)OC(C)C)c(=O)[nH]1	-7	-27	-11	14	26	14	·	·
SMILES	NPY-Y2 antag	EP2 mod	NPY-Y1 antag	NPY2 pot ag	NPY1 pot ag	PGE2 EP2 inh	NPY-Y1 ant conf	NPY2 antag ctr
C=CCNC(=O)CSc1nnc(-c2ccoc2C)n1-c1ccc(F)cc1	·	23	·	·	·	17	·	·
CC(=O)Nc1ccccc1Sc1ccccc1	2	20	-7	-5	-8	6	·	·
CCOC(=O)CSc1nc(C(C)C)nc2sc(C)c(C)c12	·	34	23*	-36	-43	10	39*	41*
Cc1cc(C)c(CN2CCN(Cc3ccc(C)o3)C(CCO)C2)c(-n2cccn2)c1 (centres undefined)	·	-36	29*	-19	-9	12	8	7
COc1cc(C)c2c(c1C=O)Oc1c(c(C)c(O)c3c1C(O)OC3=O)OC2=O (centres undefined)	·	28	-1	-22	-9	7	·	·
COc1ccc([C@@H]2CN(C(=O)C34CC5CC(CC(C5)C3)C4)C[C@H]2C(=O)O)cc1	·	7	·	·	·	·	·	·
CCCCC(O)(CCCC)C(=O)NN(C(=O)OC)c1ccccc1	8	22	26*	6	-6	5	25*	11
Cc1ccc(-n2cc(CNCCn3nc(C)cc3C)c(-c3ccc(F)cc3)n2)cc1	·	-3	26*	-7	-19	9	27*	14
C=CCc1ccccc1OCC(O)Cn1ccnc1C (centres undefined)	6	-5	3	20	12	6	·	·
CCOc1ccc(C2C3=C(CC(C)(C)CC3=O)N(C)C3=C2C(=O)CC(C)(C)C3)cc1	·	-18	·	·	·	10	·	·
O=C(Cc1ccccc1Cl)N1CCCC(c2noc(-c3ccccn3)n2)C1 (centres undefined)	·	4	·	·	·	9	·	·
CC(C)CC(COCc1cccc(Cl)c1)N1CCN(C(=O)c2ccc(C(F)(F)F)cc2)CCC1=O (centres undefined)	13	33	27*	-3	-9	8	14	7
OCCC1CN(CC(c2ccccc2)c2ccccc2)CCN1C1CCCC1 (centres undefined)	·	13	23*	-19	1	5	12	10
COc1ccc(-c2cc(C(=O)Nc3ccccc3O)c3ccccc3n2)cc1OC	·	-63	27*	-52	-41	10	14	23*
CCn1c(COc2ccccc2)nnc1SC(C)C(=O)O (centres undefined)	·	-8	·	·	·	8	·	·
O=C(CN1C(=O)C2C3CCC(C3)C2C1=O)N1CCC2(CC1)Nc1ccccc1-n1cccc12 (centres undefined)	·	-93	·	·	·	8	·	·
COc1cccc(C2=NOC(C(=O)NCc3ccc(F)cc3)C2)c1 (centres undefined)	13	-38	23*	-47	-55	·	15	24*
